Results as given in ChEMBL document CHEMBL4261600 (Eur J Med Chem, 2018).
Active and inactive are the calls of the source.

Experiments:
[1] = target: Phosphatidylinositol 4,5-bisphosphate 3-kinase catalytic subunit delta isoform (Homo sapiens) (UniProt O00329); experiment: Binding affinity to wild-type human partial length PIK3CD (R108 to Q1044 residues) expressed in mammalian expression system assessed as remaining unbound target protein level at 1000 nM by Kinomescan method relative to control
[2] = target: Serine/threonine-protein kinase RIO1 (Homo sapiens) (UniProt Q9BRS2); experiment: Binding affinity to wild-type human full length RIOK1 (M1 to K568 residues) expressed in bacterial expression system assessed as remaining unbound target protein level at 1000 nM by Kinomescan method relative to control
In short: (§1)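 Profiled in a KINOMEscan binding panel with the inhibitor at a single concentration of 1 μM. Binding to each kinase was read out as percent of control, relative to a DMSO control. Strong binders were defined as those with a percent control value below 1.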

[3] = target: Cyclin-dependent kinase 9 (Homo sapiens, UniProt P50750); experiment: Inhibition of CDK9 in human HL60 cells assessed as decrease in RNA polymerase 2 phosphorylation at Ser 2 residues in CTD domain after 2 hrs by immunoblotting analysis; assay type: cell-based
[4] = target: Receptor tyrosine-protein kinase erbB-4 (Homo sapiens) (UniProt Q15303); experiment: Binding affinity to wild-type human partial length ERBB4 (L690 to K994 residues) expressed in bacterial expression system assessed as remaining unbound target protein level at 1000 nM by Kinomescan method relative to control
[5] = target: Serine/threonine-protein kinase Sgk2 (Homo sapiens) (UniProt Q9HBY8); experiment: Binding affinity to wild-type human partial length SGK2 (L54 to C427 residues) expressed in mammalian expression system assessed as remaining unbound target protein level at 1000 nM by Kinomescan method relative to control
[6] = tested on: Tyrosine-protein kinase ABL1 (Homo sapiens), P00519 [T315I]; experiment: Binding affinity to human phosphorylated ABL1 T315I mutant (S229 to K512 residues) expressed in mammalian expression system assessed as remaining unbound target protein level at 1000 nM by Kinomescan method relative to control
In short: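 Single-point competition binding screen across a panel of 468 kinases and mutants, with the inhibitor at 1 μM. Binding is read out as percent of a DMSO control, and targets below 1 percent control were classed as strong binders.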

MV4-11 = experiment: Antitumor activity against human MV4-11 cells xenografted in nu/nu mouse assessed as tumor growth inhibition at 20 to 30 mg/kg, po administered via gavage for 21 days measured on day 21 post last dose; assay type: functional, organism-based
In short: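 Female nu/nu mice, five weeks old, implanted subcutaneously in the right flank with 5 million MV4-11 cells in PBS/Matrigel 1:1. Daily oral gavage in 0.5% methylcellulose/0.4% Tween80 started at tumor volume 200–400 mm³, 10, 20 or 30 mg/kg/day or vehicle, 5 mice per group. Tumor volume (W²×L)/2 and body weight measured daily; mean ± SEM.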

[7] = target: Tyrosine-protein kinase Yes (Homo sapiens) (UniProt P07947); experiment: Binding affinity to wild-type human partial length YES (T257 to L543 residues) expressed in bacterial expression system assessed as remaining unbound target protein level at 1000 nM by Kinomescan method relative to control
[8] = target: Protein kinase C iota type (Homo sapiens) (UniProt P41743); experiment: Binding affinity to wild-type human partial length PRKCI (H215 to V587 residues) expressed in mammalian expression system assessed as remaining unbound target protein level at 1000 nM by Kinomescan method relative to control
[9] = target: Serine/threonine-protein kinase MRCK gamma (Homo sapiens) (UniProt Q6DT37); experiment: Binding affinity to wild-type human partial length DMPK2 (S46 to S408 residues) expressed in bacterial expression system assessed as remaining unbound target protein level at 1000 nM by Kinomescan method relative to control
[10] = target: Serine/threonine-protein kinase mTOR (Homo sapiens) (UniProt P42345); experiment: Binding affinity to wild-type human partial length MTOR (L1382 to W2549 residues) expressed in mammalian expression system assessed as remaining unbound target protein level at 1000 nM by Kinomescan method relative to control
[11] = target: Epithelial discoidin domain-containing receptor 1 (Homo sapiens) (UniProt Q08345); experiment: Binding affinity to wild-type human partial length DDR1 (R565 to V876 residues) expressed in bacterial expression system assessed as remaining unbound target protein level at 1000 nM by Kinomescan method relative to control
[12] = target: Mitogen-activated protein kinase 10 (Homo sapiens) (UniProt P53779); experiment: Binding affinity to wild-type human partial length JNK3 (V28 to Q422 residues) expressed in mammalian expression system assessed as remaining unbound target protein level at 1000 nM by Kinomescan method relative to control
In short: (§2)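 KINOMEscan binding panel of 468 kinases/mutants. Inhibitor was tested at a single concentration of 1 μM. Binding is reported as percent of control, defined relative to a DMSO control.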

[13] = target: Receptor-type tyrosine-protein kinase FLT3 (Homo sapiens) (UniProt P36888); experiment: Binding affinity to wild-type human partial length FLT3 (V592 to Y969 residues) expressed in bacterial expression system assessed as remaining unbound target protein level at 1000 nM by Kinomescan method relative to control
[14] = target: Myosin light chain kinase family member 4 (Homo sapiens) (UniProt Q86YV6); experiment: Binding affinity to wild-type human partial length MYLK4 (V79 to S380 residues) expressed in bacterial expression system assessed as remaining unbound target protein level at 1000 nM by Kinomescan method relative to control; in short: as §2
[15] = target: Mitogen-activated protein kinase 4 (Homo sapiens) (UniProt P31152); experiment: Binding affinity to wild-type human partial length ERK4 (M1 to L365 residues) expressed in bacterial expression system assessed as remaining unbound target protein level at 1000 nM by Kinomescan method relative to control; in short: as §2
SKM-1 = experiment: Antiproliferative activity against human SKM1 cells after 72 hrs by Celltiter-Glo assay; assay type: functional; details: SKM-1, 72 h
In short: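 Cells seeded at 3000/well in 96-well plates, exposed to serially diluted compound for 72 h at 37 °C, 5% CO2. Viability read by CellTiter-Glo luminescence and normalized to DMSO control. GI50 derived from curve fit, mean of three independent measurements. Culture media: DMEM/10% FBS for adherent lines; IMDM for MV4-11 and MEC-1/2; RPMI 1640 for suspension lines and CHL.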

[16] = target: Calcium/calmodulin-dependent protein kinase type II subunit beta (Homo sapiens) (UniProt Q13554); experiment: Binding affinity to wild-type human partial length CAMK2B (M1 to Q380 residues) expressed in bacterial expression system assessed as remaining unbound target protein level at 1000 nM by Kinomescan method relative to control; in short: as §1
[17] = target: Mitogen-activated protein kinase 9 (Homo sapiens) (UniProt P45984); experiment: Binding affinity to wild-type human full length JNK2 (M1 to Q382 residues) expressed in mammalian expression system assessed as remaining unbound target protein level at 1000 nM by Kinomescan method relative to control
In short: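 KINOMEscan competition binding profile across a panel of 468 kinases and mutants, with the inhibitor tested at a single concentration of 1 μM. Binding is reported as percent of control, meaning signal relative to a DMSO control.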

Cyclin-dependent kinase 9, sequence (P50750 whole entry, the tested form may be a part): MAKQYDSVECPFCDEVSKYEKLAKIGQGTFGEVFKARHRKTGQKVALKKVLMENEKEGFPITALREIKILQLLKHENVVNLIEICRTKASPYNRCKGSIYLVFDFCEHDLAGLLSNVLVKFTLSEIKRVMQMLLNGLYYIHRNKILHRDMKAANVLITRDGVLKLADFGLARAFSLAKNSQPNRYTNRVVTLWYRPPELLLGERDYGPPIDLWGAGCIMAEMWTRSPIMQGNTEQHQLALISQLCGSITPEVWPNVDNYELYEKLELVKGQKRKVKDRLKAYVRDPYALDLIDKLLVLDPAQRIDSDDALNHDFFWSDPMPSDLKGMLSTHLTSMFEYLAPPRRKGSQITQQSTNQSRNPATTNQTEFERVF
Serine/threonine-protein kinase MRCK gamma (Homo sapiens), sequence (Q6DT37 whole entry, the tested form may be a part): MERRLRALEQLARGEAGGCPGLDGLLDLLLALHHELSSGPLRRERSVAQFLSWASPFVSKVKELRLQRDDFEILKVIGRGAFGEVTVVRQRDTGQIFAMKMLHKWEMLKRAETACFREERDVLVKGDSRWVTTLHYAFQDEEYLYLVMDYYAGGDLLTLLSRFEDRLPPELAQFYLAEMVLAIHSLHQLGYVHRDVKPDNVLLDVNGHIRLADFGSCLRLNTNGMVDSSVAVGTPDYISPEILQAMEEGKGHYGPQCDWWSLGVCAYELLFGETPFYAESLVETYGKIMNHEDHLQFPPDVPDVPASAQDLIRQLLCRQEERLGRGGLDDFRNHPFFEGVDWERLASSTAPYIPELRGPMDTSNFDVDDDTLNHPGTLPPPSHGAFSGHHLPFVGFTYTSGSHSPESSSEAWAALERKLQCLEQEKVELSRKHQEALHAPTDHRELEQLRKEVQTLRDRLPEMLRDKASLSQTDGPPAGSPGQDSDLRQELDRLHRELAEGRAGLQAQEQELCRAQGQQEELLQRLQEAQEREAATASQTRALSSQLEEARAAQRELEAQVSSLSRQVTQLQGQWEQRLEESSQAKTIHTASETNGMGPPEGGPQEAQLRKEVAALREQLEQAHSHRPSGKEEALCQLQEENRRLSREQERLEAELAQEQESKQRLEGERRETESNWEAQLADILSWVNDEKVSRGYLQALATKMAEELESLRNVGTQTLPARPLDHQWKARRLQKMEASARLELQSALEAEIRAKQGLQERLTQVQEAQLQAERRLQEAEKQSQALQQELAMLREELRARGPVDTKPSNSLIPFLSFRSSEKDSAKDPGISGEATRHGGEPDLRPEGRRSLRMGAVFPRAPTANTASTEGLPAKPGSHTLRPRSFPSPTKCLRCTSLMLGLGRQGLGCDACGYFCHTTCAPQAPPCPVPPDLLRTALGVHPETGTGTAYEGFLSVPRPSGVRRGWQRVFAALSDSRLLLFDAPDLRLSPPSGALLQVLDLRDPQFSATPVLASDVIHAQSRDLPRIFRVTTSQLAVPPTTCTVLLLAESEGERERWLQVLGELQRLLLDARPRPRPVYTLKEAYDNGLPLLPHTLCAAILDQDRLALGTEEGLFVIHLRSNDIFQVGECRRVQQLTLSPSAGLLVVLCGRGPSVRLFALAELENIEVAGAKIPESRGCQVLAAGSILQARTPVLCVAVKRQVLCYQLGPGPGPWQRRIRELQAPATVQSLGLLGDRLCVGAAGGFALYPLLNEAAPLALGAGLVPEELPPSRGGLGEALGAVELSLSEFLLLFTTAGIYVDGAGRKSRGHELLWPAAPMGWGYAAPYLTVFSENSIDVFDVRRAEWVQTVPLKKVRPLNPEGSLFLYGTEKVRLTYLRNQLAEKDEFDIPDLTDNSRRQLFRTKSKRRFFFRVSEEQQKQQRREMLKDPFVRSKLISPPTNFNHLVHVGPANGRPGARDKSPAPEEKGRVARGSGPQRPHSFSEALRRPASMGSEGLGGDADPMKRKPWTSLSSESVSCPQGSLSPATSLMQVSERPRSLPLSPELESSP
Receptor-type tyrosine-protein kinase FLT3 (Homo sapiens), sequence (P36888 whole entry, the tested form may be a part): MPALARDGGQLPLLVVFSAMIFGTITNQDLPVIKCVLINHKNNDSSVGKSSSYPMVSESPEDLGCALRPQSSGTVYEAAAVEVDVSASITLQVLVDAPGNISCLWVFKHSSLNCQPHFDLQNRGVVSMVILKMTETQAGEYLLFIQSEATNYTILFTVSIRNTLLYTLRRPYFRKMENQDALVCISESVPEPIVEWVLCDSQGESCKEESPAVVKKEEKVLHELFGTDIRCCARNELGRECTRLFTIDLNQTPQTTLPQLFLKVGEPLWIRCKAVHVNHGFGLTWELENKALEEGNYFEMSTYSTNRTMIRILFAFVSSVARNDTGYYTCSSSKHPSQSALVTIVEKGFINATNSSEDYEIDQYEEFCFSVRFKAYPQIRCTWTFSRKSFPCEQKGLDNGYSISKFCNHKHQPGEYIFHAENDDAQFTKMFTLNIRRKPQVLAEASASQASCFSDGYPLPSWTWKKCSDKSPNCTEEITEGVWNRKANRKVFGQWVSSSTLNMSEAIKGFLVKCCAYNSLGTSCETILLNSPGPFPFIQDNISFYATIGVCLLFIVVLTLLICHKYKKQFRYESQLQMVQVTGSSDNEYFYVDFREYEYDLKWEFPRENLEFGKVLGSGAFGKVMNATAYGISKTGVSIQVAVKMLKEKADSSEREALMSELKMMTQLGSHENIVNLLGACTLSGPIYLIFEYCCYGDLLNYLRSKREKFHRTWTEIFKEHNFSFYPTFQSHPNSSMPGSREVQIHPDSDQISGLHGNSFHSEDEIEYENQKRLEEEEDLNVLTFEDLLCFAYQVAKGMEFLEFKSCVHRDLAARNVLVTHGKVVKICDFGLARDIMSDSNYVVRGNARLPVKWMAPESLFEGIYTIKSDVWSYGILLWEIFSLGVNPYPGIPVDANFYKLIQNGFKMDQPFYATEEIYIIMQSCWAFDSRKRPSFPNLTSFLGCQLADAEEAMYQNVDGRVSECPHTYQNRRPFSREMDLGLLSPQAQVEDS
Protein kinase C iota type (Homo sapiens), sequence (P41743 whole entry, the tested form may be a part): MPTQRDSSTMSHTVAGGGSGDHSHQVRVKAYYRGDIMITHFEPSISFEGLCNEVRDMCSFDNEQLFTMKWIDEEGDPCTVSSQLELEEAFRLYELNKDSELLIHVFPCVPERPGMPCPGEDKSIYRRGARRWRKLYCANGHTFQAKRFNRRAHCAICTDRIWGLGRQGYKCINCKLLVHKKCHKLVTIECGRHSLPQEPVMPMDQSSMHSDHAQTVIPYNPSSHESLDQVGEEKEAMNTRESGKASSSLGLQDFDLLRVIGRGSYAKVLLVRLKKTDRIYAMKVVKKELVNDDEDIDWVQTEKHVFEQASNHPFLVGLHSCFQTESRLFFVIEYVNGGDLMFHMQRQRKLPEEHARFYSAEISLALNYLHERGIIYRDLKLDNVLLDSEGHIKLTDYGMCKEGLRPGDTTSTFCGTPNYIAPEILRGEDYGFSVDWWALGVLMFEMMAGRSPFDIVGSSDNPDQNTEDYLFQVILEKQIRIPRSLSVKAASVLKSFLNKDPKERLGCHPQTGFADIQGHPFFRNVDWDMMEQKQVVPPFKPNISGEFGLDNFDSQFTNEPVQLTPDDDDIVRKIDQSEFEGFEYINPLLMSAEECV
Phosphatidylinositol 4,5-bisphosphate 3-kinase catalytic subunit delta isoform (Homo sapiens), sequence (O00329 whole entry, the tested form may be a part, canonical isoform): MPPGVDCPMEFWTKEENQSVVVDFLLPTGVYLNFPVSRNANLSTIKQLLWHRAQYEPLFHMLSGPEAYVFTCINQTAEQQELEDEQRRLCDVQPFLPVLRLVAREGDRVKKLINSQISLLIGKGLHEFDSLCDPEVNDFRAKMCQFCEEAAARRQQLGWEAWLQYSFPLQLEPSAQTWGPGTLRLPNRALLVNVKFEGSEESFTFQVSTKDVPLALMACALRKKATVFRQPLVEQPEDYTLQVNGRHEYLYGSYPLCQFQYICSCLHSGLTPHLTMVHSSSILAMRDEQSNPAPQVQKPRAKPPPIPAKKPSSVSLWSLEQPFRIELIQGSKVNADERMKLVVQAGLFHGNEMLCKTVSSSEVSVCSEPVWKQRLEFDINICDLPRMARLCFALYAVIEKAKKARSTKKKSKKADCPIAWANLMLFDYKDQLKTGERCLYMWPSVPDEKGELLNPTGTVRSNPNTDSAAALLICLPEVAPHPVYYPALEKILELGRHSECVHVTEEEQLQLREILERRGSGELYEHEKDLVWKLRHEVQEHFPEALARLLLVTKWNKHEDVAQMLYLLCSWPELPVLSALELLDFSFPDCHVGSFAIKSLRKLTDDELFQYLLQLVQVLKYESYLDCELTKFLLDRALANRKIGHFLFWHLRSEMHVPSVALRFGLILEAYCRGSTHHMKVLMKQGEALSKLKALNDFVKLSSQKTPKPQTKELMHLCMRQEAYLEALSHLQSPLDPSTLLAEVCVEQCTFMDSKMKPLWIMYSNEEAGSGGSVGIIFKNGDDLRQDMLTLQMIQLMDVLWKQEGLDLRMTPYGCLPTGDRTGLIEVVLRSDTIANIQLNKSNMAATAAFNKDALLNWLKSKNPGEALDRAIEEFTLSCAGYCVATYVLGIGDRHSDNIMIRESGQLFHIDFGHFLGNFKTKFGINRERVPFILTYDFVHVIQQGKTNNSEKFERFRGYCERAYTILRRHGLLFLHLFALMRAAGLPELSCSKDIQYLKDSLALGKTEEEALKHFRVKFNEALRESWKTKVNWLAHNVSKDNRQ
Mitogen-activated protein kinase 10 (Homo sapiens), sequence (P53779 whole entry, the tested form may be a part): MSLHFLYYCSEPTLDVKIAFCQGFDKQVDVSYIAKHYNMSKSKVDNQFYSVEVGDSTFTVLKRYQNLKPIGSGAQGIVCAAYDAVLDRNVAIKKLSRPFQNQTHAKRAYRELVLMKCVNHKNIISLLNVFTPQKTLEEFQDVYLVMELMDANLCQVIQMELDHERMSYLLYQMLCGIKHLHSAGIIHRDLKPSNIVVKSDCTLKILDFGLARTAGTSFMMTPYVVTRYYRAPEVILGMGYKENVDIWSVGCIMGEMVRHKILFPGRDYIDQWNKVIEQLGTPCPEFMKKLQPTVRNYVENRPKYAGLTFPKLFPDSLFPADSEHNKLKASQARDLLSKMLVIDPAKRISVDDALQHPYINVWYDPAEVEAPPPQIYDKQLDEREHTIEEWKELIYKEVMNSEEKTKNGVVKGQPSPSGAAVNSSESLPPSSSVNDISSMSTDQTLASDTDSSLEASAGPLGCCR

COCCN[C@H]1CC[C@H](Nc2cc(-c3csc(NCC4(C#N)CCOCC4)n3)c(Cl)cn2)CC1
Activity [1]: 85%
Activity [2]: 79%
EC50 [3]: < 100 nM
inhibition [3]: Dose-dependent effect
Activity [4]: 85%
Activity [5]: 89%
Activity [6]: 95%
TGI (MV4-11): Active
Activity [7]: 97%
Activity [8]: 100%
Activity [9]: 92%
Activity [10]: 90%
Activity [11]: 89%
Activity [12]: 7.1%
Activity [13]: 89%
Activity [14]: 94%
Activity [15]: 99%
GI50 (SKM-1): 12 nM
Activity [16]: 100%
Activity [17]: 8.2%
